The source of these data is ChEMBL document CHEMBL5344453, “Selective Recognition of c-KIT 1 G-Quadruplex by Structural Tuning of Heteroaromatic Scaffolds and Side Chains” (ACS Med Chem Lett, 2024).

Test [1] has as its system Quadruplex DNA. The test can be described thus: Stabilization of G-quadruplex BCL2 5-FAM-AGGGGCGGGCGCGGGAGGAAGGGGGCGGGAGCGGGGCTG-TAMRA-3 (unknown origin) assessed as change in melting temperature at 1 uM incubated for 1 hr in dark condition by FRET-based melting assay. It counts as nucleic-acid assay. The gist of the method:
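FRET melting of dual-fluorophore-tagged oligonucleotides (200 nM) in 60 mM potassium cacodylate buffer, pH 7.4, with ligand at 1 μM; ΔTm taken against the ligand-free oligonucleotide Tm as control.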

Test [2] deals with Quadruplex DNA. The test is described as follows: Stabilization of 5-FAM/3-TAMRA labelled G-quadruplex c-KIT1 5-FAM-GGGAGGGCGCTGGGAGGAGGG-TAMRA-3 (unknown origin) assessed as change in melting temperature incubated for 1 hr in dark condition by FRET-based melting assay. To be noted: dose 1-10 µM. It counts as nucleic-acid assay. The gist of the method:
(§1)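 FRET melting of dual-fluorophore (FAM/TAMRA) tagged G-quadruplex (200 nM) in 60 mM potassium cacodylate, pH 7.4. The screen used 1 μM ligand; dose series used 1, 3, 5, 7 and 10 μM. ΔTm was taken against the Tm of the same oligonucleotide without ligand.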

Test [3] has as its system Quadruplex DNA. The test is described as follows: Stabilization of G-quadruplex c-KIT1 5-FAM-GGGAGGGCGCTGGGAGGAGGG-TAMRA-3 (unknown origin) assessed as change in melting temperature at 10 uM incubated for 1 hr in dark condition by FRET-based melting assay. It counts as nucleic-acid assay. In short, it runs like this:
as §1

In test [4] the test system is Quadruplex DNA. The test can be described thus: Stabilization of G-quadruplex c-MYC 5-FAM-TGGGGAGGGTGGGGAGGGTGGGGAAGG-TAMRA- 3 (unknown origin) assessed as change in melting temperature at 10 uM incubated for 1 hr in dark condition by FRET-based melting assay. It is filed as nucleic-acid assay. In short, it runs like this: as §1
The subject of test [5] is Quadruplex DNA. The test is described as follows: Stabilization of G-quadruplex BCL2 5-FAM-AGGGGCGGGCGCGGGAGGAAGGGGGCGGGAGCGGGGCTG-TAMRA-3 (unknown origin) assessed as change in melting temperature at 10 uM incubated for 1 hr in dark condition by FRET-based melting assay. It counts as nucleic-acid assay. The gist of the method:
as §1

Test [6] deals with Quadruplex DNA. The test can be described thus: Binding affinity to excessive G-quadruplex c-KIT1 5-FAM-GGGAGGGCGCTGGGAGGAGGG-TAMRA-3 (unknown origin) assessed as fold increase in fluorescence intensity at 1 uM incubated for 1 hr in dark condition by fluorescence spectroscopy assay relative to VEGF. It is filed as nucleic-acid assay. The gist of the method: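 Ligand (1.0 μM) titrated to saturation with increasing G-quadruplex in 100 mM Tris-KCl buffer, pH 7.4. The value is the ratio of the c-KIT 1 fold change in fluorescence intensity to the fold change obtained with VEGF or c-KIT 2.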

Test [7] relates to Quadruplex DNA. The test can be described thus: Binding affinity to excessive G-quadruplex c-KIT1 5-FAM-GGGAGGGCGCTGGGAGGAGGG-TAMRA-3 (unknown origin) assessed as fold increase in fluorescence intensity at 1 uM incubated for 1 hr in dark condition by fluorescence spectroscopy assay. It is filed as nucleic-acid assay. In short, it runs like this:
(§2)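 Fluorimetric titration in 100 mM Tris-KCl buffer, pH 7.4. Ligand fixed at 1.0 μM and titrated with increasing concentrations of each G-quadruplex until fluorescence saturation. The fold increase in ligand fluorescence intensity was read, and Kd was derived from the titration plot.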

Test [8] relates to Quadruplex DNA. The test can be described thus: Binding affinity to excessive G-quadruplex VEGF 5-FAM-CGGGGCGGGCCGGGGGCGGGGT-TAMRA-3 (unknown origin) assessed as fold increase in fluorescence intensity at 1 uM incubated for 1 hr in dark condition by fluorescence spectroscopy assay. It counts as nucleic-acid assay. The gist of the method:
as §2

Test [9] concerns the target Quadruplex DNA. The test is described as follows: Binding affinity to G-quadruplex c-KIT 2 5-FAM-GGGCGGGCGCGAGGGAGGGG-TAMRA-3 (unknown origin) assessed as dissociation constant by fluorescence spectroscopy assay. It counts as nucleic-acid assay. In short, it runs like this:
(§3)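 Fluorimetric titration of ligand held at 1.0 μM with increasing concentrations of G4 or dsDNA until saturation. Change in ligand fluorescence intensity was fitted for Kd. Run in 100 mM Tris-KCl buffer, pH 7.4.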

Test [10] deals with Quadruplex DNA. The test is described as follows: Binding affinity to G-quadruplex VEGF 5-FAM-CGGGGCGGGCCGGGGGCGGGGT-TAMRA-3 (unknown origin) assessed as dissociation constant by fluorescence spectroscopy assay. It is filed as nucleic-acid assay. The gist of the method:
as §3

Test [11] deals with Quadruplex DNA. The test can be described thus: Binding affinity to G-quadruplex c-KIT 2 5-FAM-GGGCGGGCGCGAGGGAGGGG-TAMRA-3 (unknown origin) assessed as dissociation constant by measuring thermogram by isothermal titration calorimetry (ITC) assay. It is filed as nucleic-acid assay. In short, it runs like this: (§4)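 ITC of ligand binding to folded G4 in 100 mM Tris-KCl buffer, pH 7.4. Kd and stoichiometry were obtained from the isothermal heat curve and binding isotherm.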

Test [12] concerns the target Quadruplex DNA. The test can be described thus: Binding affinity to G-quadruplex VEGF 5-FAM-CGGGGCGGGCCGGGGGCGGGGT-TAMRA-3 (unknown origin) assessed as dissociation constant by measuring thermogram by isothermal titration calorimetry (ITC) assay. It counts as nucleic-acid assay. In short, it runs like this:
as §4

In test [13] the test system is K562. The test is described as follows: Cytotoxicity against human c-KIT-positive K562 cells assessed as cell viability measured after 24 hrs by XTT formazan assay. It counts as functional, cell-based. To be noted: K562, 24 h.
Test [14] can be described thus: Induction of cell permeation in human c-KIT-positive K562 cell membrane assessed as fold increase in (G- quadruplex/antibody complex) BG4 foci at 3 uM measured after 24 hrs by immunofluorescence assay. It counts as functional. In short, it runs like this: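 K562 cells were treated with ligand (3 or 5.5 μM) and immunostained with G4-specific antibody BG4. Nuclear BG4 foci were counted by confocal microscopy and expressed relative to untreated cells.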

Test [15] can be described thus: Reduction of c-KIT oncogene expression in human K562 cells transfected with c-KIT plasmid construct assessed as reduction in luciferase expression at 3 uM measured after 36 hrs by luciferase reporter assay. It counts as functional. The gist of the method:
(§5)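 K562 cells were transfected with luciferase plasmids carrying the c-KIT, c-MYC or BCL-2 promoter G4. They were then treated with ligand (3 and 6 μM or 5.5 and 11 μM), and relative luciferase expression was measured.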
On the technique in general: A reporter such as luciferase makes a cellular process visible.

Test [16] can be described thus: Reduction of c-KIT oncogene expression in human K562 cells transfected with c-KIT plasmid construct assessed as reduction in luciferase expression at 6 uM measured after 36 hrs by luciferase reporter assay. It is filed as functional. The gist of the method: as §5
A short description of test [17]: Reduction of c-MYC oncogene expression in human K562 cells transfected with c-MYC plasmid construct assessed as reduction in luciferase expression at 6 uM measured after 36 hrs by luciferase reporter assay. It counts as functional. The gist of the method:
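Promoter luciferase reporter: K562 cells transfected with a c-MYC promoter G4-containing luciferase-expressing plasmid, then ligand-treated at two doses each (3 and 6 μM, or 5.5 and 11 μM); read-out as relative luciferase expression, reported as percent reduction.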

A short description of test [18]: Reduction of c-KIT protein expression in human K562 cells at 6 uM measured after 24 hrs by Western blotting analysis relative to control. It is filed as functional. In short, it runs like this:
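K562 cells were treated with ligand (3 and 6 μM or 5.5 and 11 μM). c-KIT protein was measured by Western blot with GAPDH as the housekeeping reference, relative to control.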
(In general: Immunoblotting shows a protein as a band on a membrane.)

In test [19] the test system is K562. The test is described as follows: Induction of cell cycle arrest in human K562 cells assessed as accumulation at G0/G1 phase at 3 uM incubated for 24 hrs by propidium iodide based assay. It is filed as functional. In short, it runs like this: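 K562 cells were treated with ligand (3 and 6 μM or 5.5 and 11 μM) and stained with propidium iodide. The fraction of cells in each cell-cycle phase was determined by flow cytometry.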

A word on the ΔTm: it is the shift of the melting midpoint relative to a reference. In general, Kd refers to the concentration at which binding is half-saturated. One may read the IC50 as the concentration needed to halve the response being measured. By inhibition is commonly meant the percentage by which the read-out fell short of the control. For `CN(C)CCCNC(=O)c1ccc(-n2cc(-c3ccc4[nH]c5ccccc5c4c3)nn2)cc1`, the ΔTm in the test with Quadruplex DNA [1] turned out to be 2.2 °C; in the test with Quadruplex DNA [3] it was 26.5 °C; with Quadruplex DNA [4], 17.3 °C; with Quadruplex DNA [5], 12.1 °C. The Activity entry is “Dose-Dependent Effect” in the test on Quadruplex DNA [2] and 74.1% in the test on K562 [19]. Besides, the fold change (FC) with Quadruplex DNA [6] worked out at 2.8; in the test on Quadruplex DNA [7], 5.2; with Quadruplex DNA [8] it was 2.1; in test [14], 5.4. Also, the dissociation constant Kd stood at 2.8 µM on Quadruplex DNA [9], 2.9 µM at Quadruplex DNA [10], 20.9 µM at Quadruplex DNA [11] and 15.9 µM on Quadruplex DNA [12]. Further, in the test with K562 [13], the IC50 was determined as 6.2 µM. Further, the inhibition at 3 µM in [15] was determined as 22%. In addition, the inhibition at 6 µM in [16] was 69%; in test [17], 12.3%; in test [18], 65.5%.
